Values joined by “and” are separate entries in the source; they are usually repeats but may differ in a detail not shown here. Equal entries are not always repeated. Where two headings read alike, the source gives them in different places.

Experiment [1] has as its system MCF-10A cells. Briefly: MTT cytotoxicity assay against normal MCF-10A cells. The note with it: for IC50: Homo sapiens, MCF-10A, read-out: IC50 ± SD MCF-10A; for IC50 ± SD MCF-10A: MTT assay, normal MCF-10A cells, mean ± SD, n = 3. Type of experiment: cell-based. The procedure, abridged:
(§1)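 Cells kept in RPMI-1640 with L-glutamine at 37 °C under 5% CO2. Plated at 5 × 10^4 cells per well in triplicate. Next day they received test compound at 0.01, 0.1, 1, 10 and 100 μM. Viability read by MTT. IC50 came from a nonlinear dose–response fit of % viability against concentration.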

Experiment [2] concerns the target T1, PIM-1 kinase (Homo sapiens, UniProt P11309). Briefly: PIM-1 kinase inhibitory assay. Format: biochemical. Particulars: for % of PIM-1 inhibition: concentration not given.
Experiment [3] relates to MCF-7 cells. Put plainly: DNA content flow cytometry cell cycle analysis. Type of experiment: cell-based, human. Particulars: MCF-7 cells treated at IC50 = 0.57 μM, 48 h. (In flow cytometry, cells or beads pass a laser one at a time.)
Experiment [4] relates to HepG2 cells. Briefly: MTT cytotoxicity assay against HepG2 cells. Format: cell-based, human. The procedure, abridged:
as §1
(Tetrazolium assays rely on reduction of a dye to a coloured formazan, in cell work by metabolically active cells.)

Experiment [5] has as its system MCF-7 cells. Put plainly: Annexin V/PI staining flow cytometry. Format: cell-based, human. Particulars: MCF-7 cells treated at IC50 = 0.57 μM, 48 h. The procedure, abridged: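 MCF-7 cells seeded at 3–5 × 10^5 per well, incubated overnight, then exposed to test compound for 48 h. Supernatant and cells collected and rinsed in ice-cold PBS. Resuspended in annexin binding buffer (CaCl2, NaCl, Hepes/NaOH, pH 7.4) with annexin V-FITC (1:100) and PI (10 μg mL−1), kept 30 min in the dark, then analysed on a FACSCalibur flow cytometer.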

Experiment [6] relates to P53, Bax, caspases-3,8,9, Bcl-2 and PIM-1 gene expression in MCF-7 cells. Put plainly: RT-PCR of apoptosis-related genes. Format: cell-based, human. The note with it: MCF-7, IC50 = 0.57 μM, 48 h, normalized to β-actin, control = 1. The procedure, abridged: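 MCF-7 cells treated with test compound for 48 h, then taken for RT-PCR of apoptosis-related genes. Ct values were normalised to β-actin to give relative expression as fold change versus untreated control (set to 1). Values average three independent runs.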

Experiment [7] deals with T1, PIM-1 kinase. The note with it: read-out: IC50 ± SD PIM-1 kinase inhibition; previously reported value ref 32; cited from earlier work.
Where [8] appears, read: read-out: IC50 ± SD HepG2, MTT assay, liver cancer HepG2 cells, mean ± SD, n = 3.

T1 sequence (P11309 whole entry): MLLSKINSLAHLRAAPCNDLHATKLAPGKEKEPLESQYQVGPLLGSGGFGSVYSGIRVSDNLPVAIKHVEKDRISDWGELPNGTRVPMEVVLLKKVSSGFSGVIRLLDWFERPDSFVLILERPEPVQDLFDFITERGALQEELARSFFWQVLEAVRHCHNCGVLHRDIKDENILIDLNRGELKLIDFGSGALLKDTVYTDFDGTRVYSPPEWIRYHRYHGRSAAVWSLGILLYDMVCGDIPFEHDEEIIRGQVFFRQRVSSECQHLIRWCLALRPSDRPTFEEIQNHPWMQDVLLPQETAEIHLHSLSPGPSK

In the case of `N#Cc1c(-c2ccc(Cl)cc2)c2c(=O)[nH]nnc2n(C2CCCCC2)c1=O` [Compound 11, 5-(4-Chlorophenyl)-8-cyclohexyl-4,7-dioxo-3,4,7,8-tetrahydropyrido[2,3-d][1,2,3]triazine-6-carbonitrile], in experiment [1], the concentration for half-maximal inhibition (IC50) (commonly the concentration needed to halve the response being measured) is at least 50 µM and the “IC50 ± SD MCF-10A” value was “non-toxic”. Further, in experiment [2], the IC50 was found to be 0.0214 ± 0.00024 µM and the “% of PIM-1 inhibition” value came out at 92.1 ± 1.9%.
Take `N#Cc1c(-c2ccc(Cl)cc2)c2c(=O)[nH]c(CCl)nc2n(C2CCCCC2)c1=O` [Compound 6, 2-(Chloromethyl)-5-(4-chlorophenyl)-8-cyclohexyl-4,7-dioxo-3,4,7,8-tetrahydropyrido[2,3-d]pyrimidine-6-carbonitrile]: in experiment [1], the IC50 was 43.5 ± 2.9 µM and the “IC50 ± SD MCF-10A” value was “non-toxic”. In addition, in experiment [2], half-maximal inhibition (IC50) was put at 0.0346 ± 0.00018 µM and the “% of PIM-1 inhibition” value is recorded as 89.6 ± 2.1%.
Turning to `N#Cc1c(-c2ccc(Cl)cc2)c2c(=O)[nH]c(-c3ccc(Cl)cc3Cl)nc2n(C2CCCCC2)c1=O` [Compound 4, 5-(4-Chlorophenyl)-8-cyclohexyl-2-(2,4-dichlorophenyl)-4,7-dioxo-3,4,7,8-tetrahydropyrido[2,3-d]pyrimidine-6-carbonitrile], the “cell population at G2/M phase” value in experiment [3] (control 18.86%) is listed as 4.47%. In experiment [3] (control 48.37%), the “cell population at G1 phase” value is given as 56.36%. For the same compound, in experiment [1], the 50% inhibitory concentration (IC50) was determined as 47.6 ± 3.1 µM and the “IC50 ± SD MCF-10A” value is listed as “non-toxic”. For the same compound, the half-maximal inhibitory concentration (IC50) in experiment [4] (setting [8]) came to 1.13 ± 0.19 µM. Further, in experiment [5], the “early apoptosis (Q4)” value was determined as 22.11%; the “increase of cell apoptosis versus untreated control” value is 58.29 fold and 58.3 fold; the “late apoptosis (Q2)” value worked out at 14.03%. In experiment [5] (untreated control 0.62%), this compound returned a total apoptosis of 36.14%. Moreover, in experiment [6], the “Bax gene expression fold change” value is 6.7 fold, the “Bcl-2 gene expression fold change” value is 0.11 fold, the “P53 gene expression fold change” value is on record as 7.9 fold and the “PIM-1 gene expression fold change” value was 0.31 fold. In experiment [6], the “caspase-3 gene expression fold change” value is listed as 11.2 fold, the “caspase-8 gene expression fold change” value stood at 1.23 fold and the “caspase-9 gene expression fold change” value came out at 8.9 fold. In experiment [2], the IC50 was found to be 0.0114 ± 0.00013 µM and the “% of PIM-1 inhibition” value is reported as 97.8 ± 1.8%.
Consider `CN[C@@H]1C[C@H]2O[C@@](C)([C@@H]1OC)n1c3ccccc3c3c4c(c5c6ccccc6n2c5c31)C(=O)NC4` [Staurosporine, reference compound], for which the IC50 in experiment [4] (Homo sapiens, HepG2, read-out: IC50 ± SD HepG2) was 5.07 ± 0.36 µM.
Regarding `N#Cc1c(-c2ccc(Cl)cc2)c2c(=O)[nH]cnc2n(C2CCCCC2)c1=O` [Compound 9, 5-(4-Chlorophenyl)-8-cyclohexyl-4,7-dioxo-3,4,7,8-tetrahydropyrido[2,3-d]pyrimidine-6-carbonitrile], in experiment [4] (setting [8]), the IC50 turned out to be 4.6 ± 0.34 µM.
For the compound `N#Cc1c(-c2ccc(Cl)cc2)c2c(=O)[nH]c(=S)[nH]c2n(C2CCCCC2)c1=O` [Compound 10, 5-(4-Chlorophenyl)-8-cyclohexyl-4,7-dioxo-2-thioxo-1,2,3,4,7,8-hexahydropyrido[2,3-d]pyrimidine-6-carbonitrile], in experiment [1], the IC50 is at least 50 µM and the “IC50 ± SD MCF-10A” value is listed as “non-toxic”. Moreover, in experiment [2], half-maximal inhibition (IC50) was put at 0.0172 ± 0.0002 µM and the “% of PIM-1 inhibition” value is recorded as 94.6 ± 2.1%.
For the compound `N[C@H]1CC[C@H](Nc2nc(Nc3cccc(C(F)(F)F)c3)c3c(=O)[nH]ccc3n2)CC1` [SKI-O-068], the IC50 in experiment [7] is 0.123 ± 0.014 µM.

These data come from article PMC10996840 (RSC Advances, 2024).
